Tested on: T-24
Assay: Antiproliferative activity against human T24 cells assessed as reduction in cell viability incubated for 48 hrs by MTT assay
Format: functional, cell-based
Conditions: T-24, 48 h
How it was run: (§1)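 Growth inhibition was measured in vitro on human lines: HEK293 (embryonic kidney), PNT1A (normal prostate epithelium immortalized with SV40), PC3 and DU145 (prostate cancer), KK47 and T24 (bladder carcinoma) and 786-O (kidney carcinoma). IC50 in µM was taken from dose–response curves for each cell line.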

SMILES	IC50 [µM]
COc1cc(O)ccc1N1CCN(CC(O)COc2ccc(O)c3ccccc23)CC1 (stereo not drawn)	37.4
COc1cc(O)ccc1N1CCN(CC(O)COc2cccc3ccccc23)CC1 (stereo not drawn)	10.5
Oc1ccc(N2CCN(CC(O)COc3ccc(O)c4ccccc34)CC2)c(O)c1 (stereo not drawn)	15.6
Oc1ccccc1N1CCN(CC(O)COc2ccc(O)c3ccccc23)CC1 (stereo not drawn)	14.8
Oc1ccc(N2CCN(CC(O)COc3cccc4ccccc34)CC2)c(O)c1 (stereo not drawn)	13.4
Oc1ccccc1N1CCN(CC(O)COc2cccc3ccccc23)CC1 (stereo not drawn)	18
COc1ccccc1N1CCN(CC(O)COc2ccc(O)c3ccccc23)CC1 (stereo not drawn)	16.1
COc1ccccc1N1CCN(CC(O)COc2cccc3ccccc23)CC1 (stereo not drawn) [NAFTOPIDIL]	18.5

Tested on: DU-145
Assay: Antiproliferative activity against human DU145 cells assessed as reduction in cell viability incubated for 48 hrs by MTT assay
Format: functional, cell-based
Conditions: DU-145, 48 h
How it was run: as §1

IC50 [µM]	SMILES
> 50	COc1cc(O)ccc1N1CCN(CC(O)COc2ccc(O)c3ccccc23)CC1 (stereo not drawn)
20.3	Oc1ccc(N2CCN(CC(O)COc3ccc(O)c4ccccc34)CC2)c(O)c1 (stereo not drawn)
> 50	Oc1ccccc1N1CCN(CC(O)COc2ccc(O)c3ccccc23)CC1 (stereo not drawn)
11.6	Oc1ccc(N2CCN(CC(O)COc3cccc4ccccc34)CC2)c(O)c1 (stereo not drawn)

Second part, the molecule before the results:

SMILES	IC50 [µM]
COc1cc(O)ccc1N1CCN(CC(O)COc2cccc3ccccc23)CC1 (stereo not drawn)	17.2
Oc1ccccc1N1CCN(CC(O)COc2cccc3ccccc23)CC1 (stereo not drawn)	18
COc1ccccc1N1CCN(CC(O)COc2ccc(O)c3ccccc23)CC1 (stereo not drawn)	35.1
COc1ccccc1N1CCN(CC(O)COc2cccc3ccccc23)CC1 (stereo not drawn) [NAFTOPIDIL]	21.1

Tested on: not listed separately
Assay: Antiproliferative activity against mouse MB49 cells assessed as reduction in cell viability after 72 hrs by WST-8 assay
Format: functional, cell-based
Conditions: MB49, 72 h

SMILES	IC50 [µM]
COc1cc(O)ccc1N1CCN(CC(O)COc2cccc3ccccc23)CC1 (stereo not drawn)	12
COc1ccccc1N1CCN(CC(O)COc2cccc3ccccc23)CC1 (stereo not drawn) [NAFTOPIDIL]	23
COc1cccc2c1C(=O)c1c(O)c3c(c(O)c1C2=O)C[C@@](O)(C(=O)CO)C[C@@H]3O[C@H]1C[C@H](N)[C@H](O[C@@H]2CCCCO2)[C@H](C)O1 [PIRARUBICIN]	0.022

Tested on: 786-0
Assay: Antiproliferative activity against human 786-O cells assessed as reduction in cell viability incubated for 48 hrs by MTT assay
Format: functional, cell-based
Conditions: 786-0, 48 h
How it was run: as §1

IC50 [µM]	SMILES
38.7	COc1cc(O)ccc1N1CCN(CC(O)COc2ccc(O)c3ccccc23)CC1 (stereo not drawn)
18.5	Oc1ccc(N2CCN(CC(O)COc3ccc(O)c4ccccc34)CC2)c(O)c1 (stereo not drawn)
9.7	Oc1ccccc1N1CCN(CC(O)COc2ccc(O)c3ccccc23)CC1 (stereo not drawn)
17.5	Oc1ccc(N2CCN(CC(O)COc3cccc4ccccc34)CC2)c(O)c1 (stereo not drawn)

Continued, molecule first:

SMILES	IC50 [µM]
COc1cc(O)ccc1N1CCN(CC(O)COc2cccc3ccccc23)CC1 (stereo not drawn)	11.4
Oc1ccccc1N1CCN(CC(O)COc2cccc3ccccc23)CC1 (stereo not drawn)	18.7
COc1ccccc1N1CCN(CC(O)COc2ccc(O)c3ccccc23)CC1 (stereo not drawn)	46.9
COc1ccccc1N1CCN(CC(O)COc2cccc3ccccc23)CC1 (stereo not drawn) [NAFTOPIDIL]	13.3

Tested on: not listed separately
Assay: Antiproliferative activity against C3H mouse MBT2 cells assessed as reduction in cell viability
Format: functional, cell-based
Conditions: not given

SMILES	IC50 [µM]
COc1cccc2c1C(=O)c1c(O)c3c(c(O)c1C2=O)C[C@@](O)(C(=O)CO)C[C@@H]3O[C@H]1C[C@H](N)[C@H](O[C@@H]2CCCCO2)[C@H](C)O1 [PIRARUBICIN]	0.022

Tested on: not listed separately
Assay: Toxicity in C57BL/6 mouse bladder cancer model xenografted with mouse MB49 cells at 50 mg/ml dosed via intravesical instillation through catheter for 2 hrs and measured for 28 days
Format: organism-based
Conditions: in vivo, other
How it was run: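 […] model: a small number of MB49 cells (C57BL/6-derived) were injected by needle into the bladder smooth muscle of C57BL/6 mice after laparotomy under anaesthesia. Compound at 50 mg/mL was then given once by intravesical instillation and kept for 2 h. Day 0 was implantation/dosing, and survival was followed for 4 weeks. Saline, BCG (2 mg/mL) and pirarubicin (1 mg/mL) served as comparators.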

SMILES	Activity
COc1cc(O)ccc1N1CCN(CC(O)COc2cccc3ccccc23)CC1 (stereo not drawn)	Non-Toxic

Tested on: not listed separately
Assay: Antitumor activity against mouse MB49 cells xenografted in C57BL/6 mouse bladder cancer model assessed as death rate at 50 mg/ml dosed via intravesical instillation through catheter for 2 hrs and measured after 28 days relative to control
Format: functional
Conditions: not given
How it was run: (§2)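 MB49 cells (C57BL/6-derived) were injected by needle into the bladder smooth-muscle layer of anaesthetised C57BL/6 mice after laparotomy. The same day (day 0), a single intravesical instillation was given and held in the bladder for 2 h, with saline as the control. Deaths were recorded over 4 weeks, to day 28.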

SMILES	mortality [%]
COc1cc(O)ccc1N1CCN(CC(O)COc2cccc3ccccc23)CC1 (stereo not drawn)	30

Tested on: PC-3
Assay: Antiproliferative activity against human PC3 cells assessed as reduction in cell viability incubated for 48 hrs by MTT assay
Format: functional, cell-based
Conditions: PC-3, 48 h
How it was run: as §1

IC50 [µM]	SMILES
45.7	COc1cc(O)ccc1N1CCN(CC(O)COc2ccc(O)c3ccccc23)CC1 (stereo not drawn)
17.7	Oc1ccc(N2CCN(CC(O)COc3ccc(O)c4ccccc34)CC2)c(O)c1 (stereo not drawn)
26.1	Oc1ccccc1N1CCN(CC(O)COc2ccc(O)c3ccccc23)CC1 (stereo not drawn)
30.3	Oc1ccc(N2CCN(CC(O)COc3cccc4ccccc34)CC2)c(O)c1 (stereo not drawn)

More lines, now with the values behind:

SMILES	IC50 [µM]
COc1cc(O)ccc1N1CCN(CC(O)COc2cccc3ccccc23)CC1 (stereo not drawn)	24.4
Oc1ccccc1N1CCN(CC(O)COc2cccc3ccccc23)CC1 (stereo not drawn)	21.7
COc1ccccc1N1CCN(CC(O)COc2ccc(O)c3ccccc23)CC1 (stereo not drawn)	28
COc1ccccc1N1CCN(CC(O)COc2cccc3ccccc23)CC1 (stereo not drawn) [NAFTOPIDIL]	31.2

Tested on: PNT1A
Assay: Cytotoxicity against human PNT1A cells assessed as reduction in cell viability incubated for 48 hrs by MTT assay
Format: cell-based
Conditions: not given
How it was run: as §1

SMILES	IC50 [µM]
COc1cc(O)ccc1N1CCN(CC(O)COc2ccc(O)c3ccccc23)CC1 (stereo not drawn)	37.2
COc1cc(O)ccc1N1CCN(CC(O)COc2cccc3ccccc23)CC1 (stereo not drawn)	> 50
Oc1ccc(N2CCN(CC(O)COc3ccc(O)c4ccccc34)CC2)c(O)c1 (stereo not drawn)	17.1
Oc1ccccc1N1CCN(CC(O)COc2ccc(O)c3ccccc23)CC1 (stereo not drawn)	37.4
Oc1ccc(N2CCN(CC(O)COc3cccc4ccccc34)CC2)c(O)c1 (stereo not drawn)	29.9
Oc1ccccc1N1CCN(CC(O)COc2cccc3ccccc23)CC1 (stereo not drawn)	22.2
COc1ccccc1N1CCN(CC(O)COc2ccc(O)c3ccccc23)CC1 (stereo not drawn)	34.9
COc1ccccc1N1CCN(CC(O)COc2cccc3ccccc23)CC1 (stereo not drawn) [NAFTOPIDIL]	27

Tested on: not listed separately
Assay: AUC (0 to 6 hrs) in Sprague-Dawley rat at 32 mg/kg, po measured upto 6 hrs by HPLC analysis
Format: ADME, organism-based
Set-up: dose 32 mg/kg, time < 6 hr, route oral
Conditions: in vivo

SMILES	AUC(0-t) at 6 h [ng·h/mL]
COc1cc(O)ccc1N1CCN(CC(O)COc2cccc3ccccc23)CC1 (stereo not drawn)	204
COc1ccccc1N1CCN(CC(O)COc2cccc3ccccc23)CC1 (stereo not drawn) [NAFTOPIDIL]	202

Tested on: KK-47 cell line
Assay: Antiproliferative activity against human KK47 cells assessed as reduction in cell viability incubated for 48 hrs by MTT assay
Format: functional, cell-based
Conditions: KK-47, 48 h
How it was run: as §1

SMILES	IC50 [µM]
COc1cc(O)ccc1N1CCN(CC(O)COc2ccc(O)c3ccccc23)CC1 (stereo not drawn)	> 50
COc1cc(O)ccc1N1CCN(CC(O)COc2cccc3ccccc23)CC1 (stereo not drawn)	11.8
Oc1ccc(N2CCN(CC(O)COc3ccc(O)c4ccccc34)CC2)c(O)c1 (stereo not drawn)	17.9
Oc1ccccc1N1CCN(CC(O)COc2ccc(O)c3ccccc23)CC1 (stereo not drawn)	33
Oc1ccc(N2CCN(CC(O)COc3cccc4ccccc34)CC2)c(O)c1 (stereo not drawn)	9.6
Oc1ccccc1N1CCN(CC(O)COc2cccc3ccccc23)CC1 (stereo not drawn)	18.9
COc1ccccc1N1CCN(CC(O)COc2ccc(O)c3ccccc23)CC1 (stereo not drawn)	17.6
COc1ccccc1N1CCN(CC(O)COc2cccc3ccccc23)CC1 (stereo not drawn) [NAFTOPIDIL]	19

Tested on: not listed separately
Assay: Antitumor activity against mouse MB49 cells xenografted in C57BL/6 mouse bladder cancer model assessed as death rate at 1 mg/ml dosed via intravesical instillation through catheter for 2 hrs and measured after 28 days relative to control
Format: functional
Conditions: not given
How it was run: as §2

SMILES	mortality
COc1cccc2c1C(=O)c1c(O)c3c(c(O)c1C2=O)C[C@@](O)(C(=O)CO)C[C@@H]3O[C@H]1C[C@H](N)[C@H](O[C@@H]2CCCCO2)[C@H](C)O1 [PIRARUBICIN]	70 - 80%

Tested on: L5178Y
Assay: Antiproliferative activity against mouse L5178Y cells assessed as reduction in cell viability
Format: functional, cell-based
Conditions: not given

SMILES	IC50 [µM]
COc1cccc2c1C(=O)c1c(O)c3c(c(O)c1C2=O)C[C@@](O)(C(=O)CO)C[C@@H]3O[C@H]1C[C@H](N)[C@H](O[C@@H]2CCCCO2)[C@H](C)O1 [PIRARUBICIN]	0.023

Tested on: HEK293
Assay: Cytotoxicity against human HEK293 cells assessed as reduction in cell viability incubated for 48 hrs by MTT assay
Format: cell-based
Conditions: HEK293, 48 h
How it was run: as §1

SMILES	IC50 [µM]
COc1cc(O)ccc1N1CCN(CC(O)COc2ccc(O)c3ccccc23)CC1 (stereo not drawn)	> 50
COc1cc(O)ccc1N1CCN(CC(O)COc2cccc3ccccc23)CC1 (stereo not drawn)	> 50
Oc1ccc(N2CCN(CC(O)COc3ccc(O)c4ccccc34)CC2)c(O)c1 (stereo not drawn)	40.4
Oc1ccccc1N1CCN(CC(O)COc2ccc(O)c3ccccc23)CC1 (stereo not drawn)	> 50
Oc1ccc(N2CCN(CC(O)COc3cccc4ccccc34)CC2)c(O)c1 (stereo not drawn)	> 50
Oc1ccccc1N1CCN(CC(O)COc2cccc3ccccc23)CC1 (stereo not drawn)	> 50
COc1ccccc1N1CCN(CC(O)COc2ccc(O)c3ccccc23)CC1 (stereo not drawn)	> 50
COc1ccccc1N1CCN(CC(O)COc2cccc3ccccc23)CC1 (stereo not drawn) [NAFTOPIDIL]	47.3

Tested on: not listed separately
Assay: Cmax in Sprague-Dawley rat at 32 mg/kg, po measured after 15 mins by HPLC analysis
Format: ADME, organism-based
Set-up: dose 32 mg/kg, route oral
Conditions: in vivo

SMILES	Cmax [ng/mL]
COc1cc(O)ccc1N1CCN(CC(O)COc2cccc3ccccc23)CC1 (stereo not drawn)	397
COc1ccccc1N1CCN(CC(O)COc2cccc3ccccc23)CC1 (stereo not drawn) [NAFTOPIDIL]	110
